The structures appear in SMILES notation.

The data set is described as follows: Cytotoxicity against rat RBL2H3 cells by MTT assay. Also noted: concentration or dose not given beside the values. As to conditions: rbl-2h3. In kind it is cell-based. In short, it runs like this: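 RBL2H3 cells (α-MEM) or PC12 cells (D-MEM), both with 10% FBS, treated at a single dose in 0.1% DMSO; 0.1% DMSO control; 37 °C, 5% CO2. MTT (5 mg/mL) added 4 h before the end, then SDS/DMF lysis buffer (pH 7.2) for 6 h; absorbance read at 570 nm. Cytotoxicity % calculated from background-corrected OD versus control.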
In turn, `CCOC(=O)CNC(=O)[C@]12CC[C@@H](C)[C@H](C)[C@H]1C1=CC[C@@H]3[C@@]4(C)Cc5cnn(-c6ccc(F)cc6)c5C(C)(C)[C@@H]4CC[C@@]3(C)[C@]1(C)CC2` came in with an Activity of 15.8%.

Regarding `COC(=O)C(Cc1ccccc1)NC(=O)[C@]12CC[C@@H](C)[C@H](C)[C@H]1C1=CC[C@@H]3[C@@]4(C)CC[C@H](OC(C)=O)C(C)(C)[C@@H]4CC[C@@]3(C)[C@]1(C)CC2` (stereo partly specified), the Activity is 12.4%.

In turn, `C[C@H]1[C@H](C)CC[C@]2(C(=O)O)CC[C@]3(C)C(=CC[C@@H]4[C@@]5(C)Cc6c([nH]c7ccc(Br)cc67)C(C)(C)[C@@H]5CC[C@]43C)[C@H]12` registered an Activity of 3.7%.

As to `C[C@H]1[C@H](C)CC[C@]2(C(=O)NCCC3CCN(Cc4ccccc4)CC3)CC[C@]3(C)C(=CC[C@@H]4[C@@]5(C)Cc6nc7ccccc7nc6C(C)(C)[C@@H]5CC[C@]43C)[C@H]12`, the Activity was 59.5%.

The compound `COC(=O)C(Cc1ccccc1)NC(=O)[C@]12CC[C@@H](C)[C@H](C)[C@H]1C1=CC[C@@H]3[C@@]4(C)Cc5cnoc5C(C)(C)[C@@H]4CC[C@@]3(C)[C@]1(C)CC2` (stereo partly specified) displayed an Activity of 0.8%.

`COC(=O)C(Cc1ccccc1)NC(=O)[C@]12CC[C@@H](C)[C@H](C)[C@H]1C1=CC[C@@H]3[C@@]4(C)Cc5cncnc5C(C)(C)[C@@H]4CC[C@@]3(C)[C@]1(C)CC2` (stereo partly specified) came in with an Activity of 2.6%.

Consider `COC(=O)C(CC(C)C)NC(=O)[C@]12CC[C@@H](C)[C@H](C)[C@H]1C1=CC[C@@H]3[C@@]4(C)Cc5c([nH]c6ccc(Cl)cc56)C(C)(C)[C@@H]4CC[C@@]3(C)[C@]1(C)CC2` (stereo partly specified), for which the Activity worked out at 15%.

In turn, `COC(=O)C(Cc1ccccc1)NC(=O)[C@]12CC[C@@H](C)[C@H](C)[C@H]1C1=CC[C@@H]3[C@@]4(C)Cc5cnn(-c6ccccc6)c5C(C)(C)[C@@H]4CC[C@@]3(C)[C@]1(C)CC2` (stereo partly specified) returned an Activity of 0.9%.

For the compound `COC(=O)C(Cc1ccccc1)NC(=O)[C@]12CC[C@@H](C)[C@H](C)[C@H]1C1=CC[C@@H]3[C@@]4(C)CCC(=O)C(C)(C)[C@@H]4CC[C@@]3(C)[C@]1(C)CC2` (stereo partly specified), the Activity is 1.1%.

Turning to `C[C@H]1[C@H](C)CC[C@]2(C(=O)O)CC[C@]3(C)C(=CC[C@@H]4[C@@]5(C)Cc6nc7cc(Cl)c(Cl)cc7nc6C(C)(C)[C@@H]5CC[C@]43C)[C@H]12`, the Activity was found to be 2.2%.

The compound `C[C@H]1[C@H](C)CC[C@]2(C(=O)NC3CCN(Cc4ccccc4)CC3)CC[C@]3(C)C(=CC[C@@H]4[C@@]5(C)Cc6nc7ccccc7nc6C(C)(C)[C@@H]5CC[C@]43C)[C@H]12` registered an Activity of 51.1%.

As to `COC(=O)C(CC(C)C)NC(=O)[C@]12CC[C@@H](C)[C@H](C)[C@H]1C1=CC[C@@H]3[C@@]4(C)CC[C@H](OC(C)=O)C(C)(C)[C@@H]4CC[C@@]3(C)[C@]1(C)CC2` (stereo partly specified), the Activity was found to be 6.6%.

`CCOC(=O)CNC(=O)[C@]12CC[C@@H](C)[C@H](C)[C@H]1C1=CC[C@@H]3[C@@]4(C)CCC(=O)C(C)(C)[C@@H]4CC[C@@]3(C)[C@]1(C)CC2` displayed an Activity of 1.7%.

In turn, `COC(=O)C(CC(C)C)NC(=O)[C@]12CC[C@@H](C)[C@H](C)[C@H]1C1=CC[C@@H]3[C@@]4(C)Cc5nc6cc(Cl)c(Cl)cc6nc5C(C)(C)[C@@H]4CC[C@@]3(C)[C@]1(C)CC2` (stereo partly specified) returned an Activity of 0.7%.

For `CCOC(=O)CNC(=O)[C@]12CC[C@@H](C)[C@H](C)[C@H]1C1=CC[C@@H]3[C@@]4(C)Cc5cnn(-c6ccccc6)c5C(C)(C)[C@@H]4CC[C@@]3(C)[C@]1(C)CC2`, the Activity came out at 1.2%.

For `COC(=O)C(CC(C)C)NC(=O)[C@]12CC[C@@H](C)[C@H](C)[C@H]1C1=CC[C@@H]3[C@@]4(C)Cc5cnn(-c6ccccc6)c5C(C)(C)[C@@H]4CC[C@@]3(C)[C@]1(C)CC2` (stereo partly specified), the Activity stood at 1.8%.

As to `CC(=O)O[C@H]1CC[C@]2(C)[C@H]3CC=C4[C@@H]5[C@@H](C)[C@H](C)CC[C@]5(C(=O)O)CC[C@@]4(C)[C@]3(C)CC[C@H]2C1(C)C` [O-ACETYLURSOLIC ACID], the Activity is on record as 4.1%.

`C[C@H]1[C@H](C)CC[C@]2(C(=O)O)CC[C@]3(C)C(=CC[C@@H]4[C@@]5(C)Cc6c([nH]c7ccc(Cl)cc67)C(C)(C)[C@@H]5CC[C@]43C)[C@H]12` returned an Activity of 2.9%.

As to `COC(=O)C(Cc1ccccc1)NC(=O)[C@]12CC[C@@H](C)[C@H](C)[C@H]1C1=CC[C@@H]3[C@@]4(C)Cc5nc6ccccc6nc5C(C)(C)[C@@H]4CC[C@@]3(C)[C@]1(C)CC2` (stereo partly specified), the Activity is recorded as 12.4%.

The compound `C[C@H]1[C@H](C)CC[C@]2(C(=O)O)CC[C@]3(C)C(=CC[C@@H]4[C@@]5(C)Cc6cnn(-c7ccccc7)c6C(C)(C)[C@@H]5CC[C@]43C)[C@H]12` returned an Activity of 2.4%.

For `COC(=O)C(CC(C)C)NC(=O)[C@]12CC[C@@H](C)[C@H](C)[C@H]1C1=CC[C@@H]3[C@@]4(C)Cc5nc6ccccc6nc5C(C)(C)[C@@H]4CC[C@@]3(C)[C@]1(C)CC2` (stereo partly specified), the Activity is given as 0.5%.

In turn, `COC(=O)C(Cc1ccccc1)NC(=O)[C@]12CC[C@@H](C)[C@H](C)[C@H]1C1=CC[C@@H]3[C@@]4(C)Cc5nc6cc(Cl)c(Cl)cc6nc5C(C)(C)[C@@H]4CC[C@@]3(C)[C@]1(C)CC2` (stereo partly specified) showed an Activity of 7.7%.

On to `C[C@H]1[C@H](C)CC[C@]2(C(=O)O)CC[C@]3(C)C(=CC[C@@H]4[C@@]5(C)Cc6cnoc6C(C)(C)[C@@H]5CC[C@]43C)[C@H]12`, for which the Activity worked out at 2.1%.

Compound `C[C@H]1[C@H](C)CC[C@]2(C(=O)O)CC[C@]3(C)C(=CC[C@@H]4[C@@]5(C)Cc6cncnc6C(C)(C)[C@@H]5CC[C@]43C)[C@H]12` registered an Activity of 4.3%.

With `COC(=O)C(Cc1ccccc1)NC(=O)[C@]12CC[C@@H](C)[C@H](C)[C@H]1C1=CC[C@@H]3[C@@]4(C)C=C(C#N)C(=O)C(C)(C)[C@@H]4CC[C@@]3(C)[C@]1(C)CC2` (stereo partly specified), the Activity came out at 5.4%.

In turn, `CSCC[C@@H](NC(=O)[C@]12CC[C@@H](C)[C@H](C)[C@H]1C1=CC[C@@H]3[C@@]4(C)Cc5nc6ccccc6nc5C(C)(C)[C@@H]4CC[C@@]3(C)[C@]1(C)CC2)C(=O)O` came in with an Activity of 6.2%.

`COC(=O)C(CC(C)C)NC(=O)[C@]12CC[C@@H](C)[C@H](C)[C@H]1C1=CC[C@@H]3[C@@]4(C)Cc5cncnc5C(C)(C)[C@@H]4CC[C@@]3(C)[C@]1(C)CC2` (stereo partly specified) had an Activity of 10.3%.

For `COC(=O)C(CC(C)C)NC(=O)[C@]12CC[C@@H](C)[C@H](C)[C@H]1C1=CC[C@@H]3[C@@]4(C)Cc5cn[nH]c5C(C)(C)[C@@H]4CC[C@@]3(C)[C@]1(C)CC2` (stereo partly specified), the Activity is reported as 0.9%.

The compound `C[C@H]1[C@H](C)CC[C@]2(C(=O)NCCN3CCCCC3)CC[C@]3(C)C(=CC[C@@H]4[C@@]5(C)Cc6nc7ccccc7nc6C(C)(C)[C@@H]5CC[C@]43C)[C@H]12` came in with an Activity of 52.1%.

For the compound `COC(=O)C(Cc1ccccc1)NC(=O)[C@]12CC[C@@H](C)[C@H](C)[C@H]1C1=CC[C@@H]3[C@@]4(C)Cc5cn[nH]c5C(C)(C)[C@@H]4CC[C@@]3(C)[C@]1(C)CC2` (stereo partly specified), the Activity is 1.9%.

`CCOC(=O)CNC(=O)[C@]12CC[C@@H](C)[C@H](C)[C@H]1C1=CC[C@@H]3[C@@]4(C)CC[C@H](OC(C)=O)C(C)(C)[C@@H]4CC[C@@]3(C)[C@]1(C)CC2` returned an Activity of 1.6%.

`COC(=O)C(CC(C)C)NC(=O)[C@]12CC[C@@H](C)[C@H](C)[C@H]1C1=CC[C@@H]3[C@@]4(C)CCC(=O)C(C)(C)[C@@H]4CC[C@@]3(C)[C@]1(C)CC2` (stereo partly specified) returned an Activity of 2.6%.

The compound `COC(=O)C(CC(C)C)NC(=O)[C@]12CC[C@@H](C)[C@H](C)[C@H]1C1=CC[C@@H]3[C@@]4(C)C=C(C#N)C(=O)C(C)(C)[C@@H]4CC[C@@]3(C)[C@]1(C)CC2` (stereo partly specified) came in with an Activity of 58.1%.

In turn, `C[C@H]1[C@H](C)CC[C@]2(C(=O)O)CC[C@]3(C)C(=CC[C@@H]4[C@@]5(C)Cc6nc7ccccc7nc6C(C)(C)[C@@H]5CC[C@]43C)[C@H]12` registered an Activity of 3.5%.

In turn, `C[C@H]1[C@H](C)CC[C@]2(C(=O)NCCCN3CCOCC3)CC[C@]3(C)C(=CC[C@@H]4[C@@]5(C)Cc6nc7ccccc7nc6C(C)(C)[C@@H]5CC[C@]43C)[C@H]12` came in with an Activity of 31.3%.

`COC(=O)C(CC(C)C)NC(=O)[C@]12CC[C@@H](C)[C@H](C)[C@H]1C1=CC[C@@H]3[C@@]4(C)Cc5c([nH]c6ccc(Br)cc56)C(C)(C)[C@@H]4CC[C@@]3(C)[C@]1(C)CC2` (stereo partly specified) showed an Activity of 3%.

Regarding `CCOC(=O)CNC(=O)[C@]12CC[C@@H](C)[C@H](C)[C@H]1C1=CC[C@@H]3[C@@]4(C)Cc5c([nH]c6ccc(Cl)cc56)C(C)(C)[C@@H]4CC[C@@]3(C)[C@]1(C)CC2`, the Activity came out at 14.7%.

On to `CCOC(=O)CNC(=O)[C@]12CC[C@@H](C)[C@H](C)[C@H]1C1=CC[C@@H]3[C@@]4(C)Cc5cn[nH]c5C(C)(C)[C@@H]4CC[C@@]3(C)[C@]1(C)CC2`, for which the Activity is reported as 0.4%.

Turning to `COC(=O)C(CC(C)C)NC(=O)[C@]12CC[C@@H](C)[C@H](C)[C@H]1C1=CC[C@@H]3[C@@]4(C)Cc5cnoc5C(C)(C)[C@@H]4CC[C@@]3(C)[C@]1(C)CC2` (stereo partly specified), the Activity is recorded as 17.7%.

Consider `C[C@H]1[C@H](C)CC[C@]2(C(=O)O)CC[C@]3(C)C(=CC[C@@H]4[C@@]5(C)Cc6cnn(-c7ccc(F)cc7)c6C(C)(C)[C@@H]5CC[C@]43C)[C@H]12`, for which the Activity was 1.5%.

For the compound `C[C@H]1[C@H](C)CC[C@]2(C(=O)O)CC[C@]3(C)C(=CC[C@@H]4[C@@]5(C)CC[C@H](O)C(C)(C)[C@@H]5CC[C@]43C)[C@H]12` [URSOLIC ACID], the Activity amounted to 10%.
